Sampled rows, rich in hits. Any-hit rate of the full collection: about 1.5%.
HTR2A ag – mouse HTR2A agonism via beta-arrestin recruitment. CHO-K1 mHTR2A beta-arrestin complementation, luminescence; percent of 30 µM serotonin response. AID 624169. actives 0.66% (n = 360,000). activation, % at 7.6 µM;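 active means activation above a run cutoff, the mean activation of all tested compounds plus 3 SD, cut at about 14% in these data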
CCR6 antagonist – CCR6 (human) receptor antagonism; CHO-K1 CCR6 PathHunter beta-arrestin, luminescence, CCL20-stimulated; inhibition, % at 20 µM; actives 0.49% (n = 340,000); AID 493098;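 active means compounds whose inhibition of the agonist-driven luminescence signal at 20 µM reaches about 50%, limit read from the data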;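 further: cells stimulated with CCL20 at 14 nM final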
CXCR6 inh – inhibitors of human CXCR6 receptor; CHO-K1 PathHunter CXCR6 beta-arrestin, luminescence; inhibition, % at 20 µM; actives 0.36% (n = 360,000); AID 602244; in the data active means inhibition above about 34%, passing the limit was not always enough;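 further: antagonist mode with CXCL16 agonist at 10 nM final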
NTR1 ag – agonists of human neurotensin receptor NTR1; NTR1-U2OS beta-arrestin-GFP spot imaging, agonist mode; actives 0.17% (n = 330,000); activation, % at 20 µM; P30989;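 active means activation at or above 40% of the spot to cytoplasm intensity ratio, with at least 20 cells analyzed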
APJ antagonist – APJ receptor antagonism; P35414; CHO-K1 APJ beta-arrestin complementation, luminescence; inhibition, % at 20 µM; actives 0.32% (n = 330,000);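 active means inhibition above about 40% at 20 µM, limit read from the data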;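 further: cells challenged with 10 nM apelin-13 agonist together with compound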
Target sequence (P35414 whole entry, looked up): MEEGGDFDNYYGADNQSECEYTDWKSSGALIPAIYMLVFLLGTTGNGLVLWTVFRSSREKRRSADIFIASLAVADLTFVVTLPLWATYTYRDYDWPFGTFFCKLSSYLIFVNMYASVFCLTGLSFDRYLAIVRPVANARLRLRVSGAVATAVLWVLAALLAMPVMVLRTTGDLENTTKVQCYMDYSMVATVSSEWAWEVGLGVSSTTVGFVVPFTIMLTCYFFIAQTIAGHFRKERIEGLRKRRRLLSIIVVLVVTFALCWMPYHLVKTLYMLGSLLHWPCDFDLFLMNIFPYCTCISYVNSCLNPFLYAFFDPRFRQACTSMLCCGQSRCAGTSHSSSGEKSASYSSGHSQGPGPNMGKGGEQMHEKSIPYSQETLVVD
APJ agonist – activates the human apelin receptor APJ | P35414 | CHO-K1 APJ PathHunter beta-arrestin, luminescence; 0% DMSO wells, 100% apelin | activation, % at 20 µM | actives 0.11% (n = 330,000);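 active means activation more than six SD over the plate average, tested at 20 µM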
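Material: engineered CHO-K1 APJ arrestin reporter cells; amount: 1000 CHO-K1 reporter cells seeded per well; incubation: compound stimulation 90 min at 25 °C, detection 60 min; signal: luminescent beta-gal fragment complementation, chemiluminescent substrate; read-out basis: APJ agonist activity; controls: DMSO-only wells as negative, 10 nM Apelin-13 as positive control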
MOR ag counter – activates human mu opioid receptor in HTR2A counterscreen. shares compounds with HTR2A ag. U2OS OPRM1 beta-arrestin PathHunter, luminescence; DMSO 0%, DAMGO 9.3 µM 100%. activation, % at 9.3 µM. actives 5.3% (n = 2,300). AID 624380;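 active means mean activation above the mean of DMSO-only wells plus 3 SD, cut at about 0.5% in these data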
HTR2A ag conf – mouse HTR2A agonism confirmed | shares compounds with HTR2A ag | CHO-K1 PathHunter beta-arrestin recruitment, luminescence; DMSO 0%, 30 µM serotonin 100% | activation, % at 7.6 µM | actives 19% (n = 2,300) | AID 624381;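 active means mean activation across triplicates above the hit threshold derived in the original primary screen, cut at about 15% in these data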
A number is an active result; - = inactive; . = no result given.

SMILES | HTR2A ag | CCR6 antagonist | CXCR6 inh | NTR1 ag | APJ antagonist | APJ agonist | MOR ag counter | HTR2A ag conf
CN1CCc2cc(O)cc3c2[C@H]1Cc1ccc(O)c(O)c1-3 | 56.5 | - | - | - | - | - | - | 151.6
CCCN1CCc2cc(O)cc3c2[C@H]1Cc1ccc(O)c(O)c1-3 | 48.5 | - | - | - | - | - | - | 171.0
O=C(c1c[nH]c2ccc(S(=O)(=O)N3CCC4(CC3)OCCO4)cc2c1=O)N1CCC2(CC1)OCCO2 | - | - | - | - | - | - | . | .
CCCC[n+]1cc(=N)o[n-]1 | - | - | - | - | - | - | . | .
O=C(COc1ccccc1)N1CCN(Cc2c[nH]c3ccccc23)CC1 | 15.8 | - | - | - | - | - | - | -
O=S(=O)(c1cccc(C(F)(F)F)c1)N1Cc2ccccc2-n2nncc2C1 | - | . | - | . | . | . | . | .
COc1cccc(CN2CCN(C(=O)Cc3ccccc3OC)CC2)c1 | 19.4 | - | - | - | - | - | - | -
Cc1ccsc1C(=O)C1CCCN(Cc2sc(N(C)C)nc2Cl)C1 (stereo not drawn) | - | - | - | - | - | - | . | .
COc1cccc(C(c2nnnn2-c2ccc3c(c2)OCCO3)N2CCC(n3c(=O)[nH]c4ccccc43)CC2)c1OC (stereo not drawn) | - | . | - | . | . | . | . | .
O=c1[nH]c2ccccc2n1C1CCN(C(c2ccccc2)c2nnnn2-c2ccc3c(c2)OCCO3)CC1 (stereo not drawn) | - | . | - | . | . | . | . | .
COc1ccc2[nH]cc(CCN(C)C)c2c1 | 49.0 | - | - | - | - | - | - | 35.8
COc1ccc(CNC(=O)/C=C/c2ccc3[nH]cc(CCN(C)C)c3c2)cc1 | - | - | - | - | - | - | . | .
O=c1[nH]c2ccccc2n1C1CCN(C(c2ccccc2OC(F)(F)F)c2nnnn2-c2ccc3c(c2)OCCO3)CC1 (stereo not drawn) | 15.5 | . | - | . | . | . | . | -
Cc1cc(Br)cn2c(CC(=O)N3CCCCC3)c(-c3ccc(F)cc3)nc12 | - | . | - | . | . | . | . | .
COc1ccc(Cl)cc1C(=O)C1CCCN(CCO)C1 (stereo not drawn) | - | - | - | - | - | - | . | .
COc1ccc(OC)c(CN2CCN(C(=O)Cc3ccccc3)CC2)c1 | - | - | - | - | - | - | . | .
Cc1ccccc1CN1CCN(C(=O)Cc2ccccc2)CC1 | 16.9 | - | - | - | - | - | - | -
CCCN1CCC[C@@H](c2cccc(O)c2)C1 | 22.8 | - | - | - | - | - | - | 63.8
Cc1cccc(CCNCc2cc3cccc(C)c3[nH]c2=O)c1 | 20.9 | - | - | - | - | - | - | -
CC12CN3CC(c4ccccc4)(CN(C1)C31CCCCC1)C2=O | 16.4 | - | - | - | - | - | - | -
COc1ccc(OCC(=O)N2CCN(Cc3c[nH]c4ccccc34)CC2)cc1 | 25.5 | - | - | . | . | . | - | 16.1
c1ccc2nc(N3CCNCC3)ccc2c1 | 50.6 | - | - | - | - | - | - | 38.1
c1ccc2c(CN3CCCCCC3)c[nH]c2c1 | - | - | - | - | - | - | . | .
CCCN1CCC[C@H](c2cccc(O)c2)C1 | 37.5 | - | - | - | - | - | - | 122.4
Clc1cc(Cl)c(-c2cc(Cl)c(Cl)cc2Cl)cc1Cl | - | - | - | - | - | - | . | .
SMILES | HTR2A ag | CCR6 antagonist | CXCR6 inh | NTR1 ag | APJ antagonist | APJ agonist | MOR ag counter | HTR2A ag conf
Cn1cccc1CN1CCN(C(=O)COc2ccccc2)CC1 | - | - | - | - | - | - | . | .
CCCN(CCC)C(=O)Cc1c(-c2ccc(Cl)cc2)nc2c(Cl)cc(Cl)cn12 | 15.3 | - | - | - | - | - | - | -
CC1OC(OC2C=C3CCC4C(CCC5(C)C(c6ccc(=O)oc6)CCC45O)C3(C)CC2)C(O)C(OC2OC(CO)C(O)C(O)C2O)C1O (stereo not drawn) | 15.5 | - | - | . | . | . | 6.9 | -
Cc1nn(Cc2ccccc2)c(C)c1C(=O)O | 15.4 | - | - | - | - | - | 0.6 | -
COc1ccccc1CN1CCN(C(=O)COc2ccc3ccccc3c2)CC1 | - | - | - | - | - | - | . | .
Cc1cccc(CNCCc2c[nH]c3ccccc23)c1 | 33.4 | - | - | - | - | - | - | 15.1
COc1cc(/C=C2\C(=O)NC(=O)N(c3ccccc3)C2=O)cc(OC)c1OC | 15.1 | - | - | - | - | - | - | -
CNC(=O)Oc1c(C)[nH]ccc1=O | - | . | - | . | . | . | . | .
C[C@]12CCC3C(CC[C@H]4C[C@H](O)CC[C@]34C)C1C[C@H](O)[C@@H]2O (stereo partly drawn) | - | - | - | - | - | - | . | .
COc1cc2c(cc1O)C[C@H]1c3c(cc(O)c(OC)c3-2)CCN1C | - | - | - | - | - | - | . | .
Cc1cccc(CCNCc2cc3cc(C)cc(C)c3[nH]c2=O)c1 | - | - | - | - | - | - | . | .
O=c1[nH]c2ccccc2n1C1CCN(C(c2cccs2)c2nnnn2-c2ccc3c(c2)OCCO3)CC1 (stereo not drawn) | 14.5 | . | - | . | . | . | . | 17.1
Cc1ccc(OC(=O)N(C)C[C@@H]2OCc3cnnn3CCCC(=O)N([C@@H](C)CO)C[C@@H]2C)cc1 | - | . | - | . | . | . | . | .
COc1cc2c(cc1O)[C@@H]1Cc3ccc(OC)c(O)c3CN1CC2 | - | - | - | - | - | - | . | .
CCOC(=O)[C@]12Cc3ccc4ccccc4c3[C@H]1N(Cc1ccccc1)C(=O)c1ccccc12 | - | . | - | . | . | . | . | .
Fc1cccc(CNCCc2c[nH]c3ccccc23)c1 | 35.1 | - | - | - | - | - | - | 38.8
O=C(O)Cc1cnc[nH]1 | - | - | - | - | - | - | . | .
FC(F)(F)Oc1ccc(NC2=NCCCS2)cc1 | 14.6 | - | - | - | - | - | - | -
COc1cc(/C=C2/C(=O)NC(=O)N(c3ccc(C)cc3)C2=O)cc(OC)c1OC | - | - | - | - | - | - | . | .
C[C@@H](N)Cc1cnc[nH]1 | 15.2 | - | - | - | - | - | - | -
COC(=O)C1=C(c2c(C)noc2C)C[C@@H]2CC[C@H]1N2C(=O)NCCOc1ccc(OC)cc1 | - | - | - | - | - | - | . | .
O=C(c1ccc(-c2ccccc2)c(F)c1)C1CCCN(CCO)C1 (stereo not drawn) | - | - | - | - | - | - | . | .
CC[C@@H]1C=CC=CC[C@H](C)[C@@H](O)[C@@H](C)C(=O)[C@H](C)[C@@H](O)[C@H](C)C(=O)[C@H](C)[C@@H](O)[C@H](C)C=CC(=O)O[C@H]2[C@@H](C)[C@@H](CC1)O[C@@]1(CC[C@@H](C)[C@@H](C[C@H](C)O)O1)[C@@H]2C | . | . | . | - | - | - | . | .
O=C(Cc1ccccc1)N1CCN(Cc2c[nH]c3ccccc23)CC1 | 22.3 | - | - | - | - | - | - | -
Cc1ccc(-c2nc3ccc(C)cn3c2CC(=O)N(C)C)cc1 | 28.9 | - | - | - | - | - | - | -

Screening data deposited in PubChem BioAssay by several laboratories.
